PRMT1 FP inh – PRMT1 methyltransferase inhibitors, primary screen, biochemical, fluorescence polarization; recombinant PRMT1, activity-based probe fluorescence polarization; inhibition, % at 2.79 µM; 370,000 compounds, 1.3% hits; AID 652257, 2013;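 active means inhibition above about 21% made by adding two undisclosed values, limit read from the data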
TCR-CD3 inh – inhibitors of human TCR-CD3 interaction, primary screen, biochemical, fluorescence, TAMRA-labeled TCR probe; T-cell receptor (TCR); inhibition, % at 9.4 µM; 360,000 compounds, 0.37% hits; in the data active means inhibition above about 19%;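 further: recombinant mutant TCR 2C K166C tagged with TAMRA read by polarization; 0% = receptor in buffer alone and 100% = receptor with positive control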
HTRA1 inhibitor – HTRA1 serine protease inhibitors, primary screen, biochemical, fluorescence polarization, HTS | inhibition, % at 5.96 µM | recombinant HTRA1, FP-rhodamine activity-based probe | 340,000 compounds, 0.5% hits | Q92743; in the data active means inhibition above about 36%;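 further: 0% = enzyme with DMSO and 100% = wells lacking enzyme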
Target sequence (Q92743 whole entry, looked up): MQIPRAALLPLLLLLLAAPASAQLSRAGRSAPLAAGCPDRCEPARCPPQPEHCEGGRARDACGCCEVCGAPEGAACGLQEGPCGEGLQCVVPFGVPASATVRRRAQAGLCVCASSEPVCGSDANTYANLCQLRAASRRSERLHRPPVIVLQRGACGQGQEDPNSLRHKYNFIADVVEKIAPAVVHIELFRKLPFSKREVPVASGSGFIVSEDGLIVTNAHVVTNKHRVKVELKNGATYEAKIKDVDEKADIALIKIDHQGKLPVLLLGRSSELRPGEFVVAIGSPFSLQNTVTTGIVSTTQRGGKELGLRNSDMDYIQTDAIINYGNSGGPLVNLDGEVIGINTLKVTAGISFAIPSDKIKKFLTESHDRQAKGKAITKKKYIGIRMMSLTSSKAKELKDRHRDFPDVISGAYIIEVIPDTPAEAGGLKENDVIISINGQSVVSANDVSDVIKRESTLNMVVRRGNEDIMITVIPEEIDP
mABHD4 FP – ABHD4 inhibitors, primary screen, biochemical, fluorescence polarization, mouse | (Lyso)-N-acylphosphatidylethanolamine lipase (Mus musculus), Q8VD66 | purified mABHD4, FP-Rh probe fluorescence polarization | inhibition, % at 8.92 µM | 370,000 compounds, 0.54% hits;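 active means inhibition exceeding the mean over every tested compound plus 3 SD, cut at about 30% in these data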;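 further: 0% = plate median of compound wells and 100% = S159A mutant with DMSO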
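assay system = mABHD4 protein | compound dosing = single nominal dose of 8.92 µM, 0.89% DMSO final | read-out basis = percent inhibition of probe binding, normalized to plate controls | schedule = Enzyme–compound pre-incubation 45 min, then probe 60 min, both 25 °C | detection = fluorescence polarization, excitation 525 nm, emission 598 nm, BODIPY TMR filters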
SIAE primary – human SIAE inhibitors, primary screen, biochemical, fluorescence polarization, FP-Rh probe, 1536-well HTS; Sialate O-acetylesterase (Homo sapiens), Q9HAT2; SIAE FP-Rh probe binding; inhibition, % at 9.66 µM; 370,000 compounds, 0.69% hits; AID 1053197, 2014;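 active means inhibition above a cutoff: mean of compounds within the control limits plus 3 SD of those, cut at about 17% in these data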;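 further: 0% = plate median of compound wells and 100% = probe without SIAE protein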
PRMT1 confirm – PRMT1 methyltransferase inhibitors, confirmation, biochemical, fluorescence polarization, triplicate. recombinant His-PRMT1, activity-based probe fluorescence polarization. inhibition, % at 2.79 µM. 3,300 compounds, 42% hits. shares compounds with PRMT1 FP inh;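 active means mean inhibition across replicates above the hit cutoff derived for the earlier primary screen, cut at about 22% in these data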
mABHD4 conf – ABHD4 inhibitors, retest, confirmation, biochemical, fluorescence polarization, mouse; 1,800 compounds, 55% hits; inhibition, % at 8.92 µM; purified mABHD4, FP-Rh probe fluorescence polarization; AID 720658, 2013; shares compounds with mABHD4 FP;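 active means mean inhibition across replicates above the hit cutoff set in the primary screen, cut at about 30% in these data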;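 further: 0% = wild-type ABHD4 with DMSO and 100% = catalytically dead S159A mutant with DMSO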
SIAE confirm – human SIAE inhibitors, retest, confirmation, biochemical, fluorescence polarization, FP-Rh probe, triplicate; SIAE FP-Rh activity-based probe; shares compounds with SIAE primary; AID 1117263, 2014; inhibition, % at 9.66 µM; 2,300 compounds, 13% hits;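 active means mean inhibition of the replicates above the hit cutoff set in the primary screen, cut at about 17% in these data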;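 further: 0% = SIAE with DMSO and probe and 100% = probe without SIAE; inhibitors lower polarization as more probe stays unbound to SIAE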
* hit, by the source's call; . = no result shown; ! = not confirmed by another sample. Compounds with a hit are over-represented: about 2.6% of the library has one in this group of screens.

SMILES	PRMT1 FP inh	TCR-CD3 inh	HTRA1 inhibitor	mABHD4 FP	SIAE primary	PRMT1 confirm	mABHD4 conf	SIAE confirm
Cc1ccc(-n2c(SCc3c(Cl)cccc3Cl)nnc2-c2ccco2)cc1	1.0	.	.	-8.9	-0.9	.	.	.
C=CCn1c(SCC(=O)NCC(c2ccccc2)N(C)C)nnc1C1CCCCC1 (stereo unspecified)	-3.9	3.2	4.3	9.2	-4.2	.	.	.
COc1ccccc1OCCNC(=O)CCNS(=O)(=O)c1ccc(C)cc1	0.2	-0.8	0.8	6.8	-3.6	.	.	.
COc1ccccc1N(O)C1CC(=O)N(c2ccc(Br)cc2)C1=O (stereo unspecified)	41.7*	-0.5	11.3	34.4*	20.1*	50.0*	27.6	9.1
CC(C)C(=O)N(c1cc2sc(=O)oc2c2ccccc12)S(=O)(=O)c1cccs1	81.1*	-4.6	16.5	42.1*	10.7	21.8*	20.3	.
Oc1c(C=C2N=c3ccccc3=N2)sc(=S)n1-c1ccc(F)cc1	40.8*!	1.8	0.2	-3.9	18.3*!	2.9	.	0.5
Cc1cc(C)c(S(=O)(=O)/N=C2\C=C(NS(=O)(=O)c3ccccc3)C(=O)c3ccccc32)c(C)c1	2.2	-9.8	12.7	45.0*	8.6	.	42.4*	.
Cc1cc(NC(=O)C(C)SCC(=O)OC(C)C(=O)Nc2ccc(F)cc2Cl)no1 (stereo unspecified)	-0.1	-4.1	4.1	-1.3	-1.5	.	.	.
O=c1c(-c2ccc(O)cc2)coc2cc(OC3OC(CO)C(O)C(O)C3O)cc(O)c12 (stereo unspecified)	-1.5	0.2	-13.6	-1.2	10.8	.	.	.
CCc1c(C)sc(NC(=O)c2ccoc2C)c1C(N)=O	13.1	5.7	3.1	8.2	6.7	.	.	.
N#Cc1c(C(F)(F)F)cc(-c2ccco2)nc1SCc1ccncc1	0.5	3.6	-22.8	0.6	-4.7	.	.	.
COc1cc2c(c3c1c(=O)c1cccc(F)c1n3C)C=CC(C)(C)O2	2.9	6.4	.	-3.9	-1.3	.	.	.
O=C(CCCN1C(=O)/C(=C\c2ccco2)SC1=S)Nc1ccc(O)cc1C(=O)O	61.8*	7.5	5.0	46.2*	6.1	36.7*	6.8	.
CCCCCCCCC[n+]1cccc2c3ccccc3ccc21	.	.	11.0	.	.	.	.	.
CCc1ccc2c(c1)/C(=C/C(=O)c1cccs1)C(=O)N2	11.1	5.5	-7.1	36.9*	11.0	.	56.4*	.
Cc1nc(N)sc1-c1csc(Nc2cccc(O)c2)n1	25.2*	4.5	16.0	21.5	17.4*	4.9	.	-2.6
N#CC1=C(N)C(C#N)(C#N)[C@H](c2ccoc2)[C@H]2CN(Cc3ccccc3)CC=C12	33.2*	8.8	33.4	31.5*	8.4	4.9	5.2	.
O=C1/C(=C\c2ccc(O)cc2)SC(=S)N1Cc1ccccc1	3.1	-11.2	-17.2	-20.4	1.8	.	.	.
O=C(c1ccc(-c2ccccc2)cc1)N1CCCC1	3.2	7.0	-3.0	0.0	-1.6	.	.	.
COc1ccc(CCC(=O)Nc2nc3c(s2)CN(C)CC3)cc1OC	-0.6	-0.1	0.2	89.0*	2.3	.	3.0	.
CC(=O)Nc1cccc(-c2cc(N3CCN(CCO)CC3)n3nccc3n2)c1	-1.1	1.9	.	-3.8	-6.7	.	.	.
O=C(Cn1c(=O)oc2ccccc21)Nc1ccc(F)cc1	-2.0	-8.2	-4.5	-10.0	-1.8	.	.	.
CN(C)c1ncnc2c1NC1=C(S2)C(=NCCCC(=O)O)CC(C)(C)C1	16.6	4.9	0.4	7.5	2.1	.	.	.
COc1ccc(N2CCN(C(=O)Cn3cncn3)CC2)cc1	-0.7	10.6	1.0	36.6*	6.4	.	2.5	.
COc1ccc(Sc2ccccc2CN(C)C)cc1OC	2.1	9.7	4.4	-1.8	2.6	.	.	.
SMILES	PRMT1 FP inh	TCR-CD3 inh	HTRA1 inhibitor	mABHD4 FP	SIAE primary	PRMT1 confirm	mABHD4 conf	SIAE confirm
Cc1cc(S(=O)(=O)NC(=O)[C@H]2O[C@@H](n3ccc(=O)[nH]c3=O)[C@H](O)[C@@H]2O)ccc1Br	4.3	-1.8	.	7.3	2.0	.	.	.
N/C(Cc1cccc2ccccc12)=N\OC(=O)c1ccccc1F	49.0*	15.0	0.7	47.7*	41.3*	4.0	3.1	-7.7
O=c1cc(CSc2nnnn2-c2ccccc2)[nH]c2[nH]n(-c3ccccc3)c(=O)c12	10.8	3.7	22.4	32.2*	9.1	.	4.7	.
COc1ccc(N=Nc2nc3ccc(Br)cc3n2C)cc1	132.5*	13.0	12.5	5.7	18.3*	6.8	.	0.2
O=C(O)c1cc(-c2ccc(/C=N/NC(=S)Nc3ccccc3)o2)ccc1Cl	11.8	14.8	.	39.2*	5.7	.	50.1*	.
O=C1CCC(C(=O)Nc2cccc(S(=O)(=O)Nc3ccccc3F)c2)=NN1	31.3*	1.9	0.7	7.2	23.8*	20.9	.	2.8
c1cc(CNc2ccc3c(c2)OCO3)ccn1	36.8*	17.3	16.1	19.3	18.5*	7.0	.	4.2
COc1cc(SSc2cc(OC)cc([N+](=O)[O-])c2N)c(N)c([N+](=O)[O-])c1	76.4*	-7.7	17.0	28.8	25.0*	90.0*	.	2.5
CCN(CC)S(=O)(=O)c1ccc(O)c(C(=O)OCC(=O)N2CCCC2)c1	-2.9	-5.6	5.4	5.2	-1.8	.	.	.
COc1ccccc1N1C(=O)C(Cl)=C(Nc2ccccc2O)C1=O	40.3*	-4.3	8.8	30.8*	-4.5	25.8*	15.8	.
COc1ccc(-c2nc3ccccc3c(=O)n2Cc2ccccc2)cc1COc1ccc(NC(C)=O)cc1	4.2	.	.	2.1	0.8	.	.	.
CC(C)CC(=O)Nc1ccc(C(=O)COC(=O)C2=COCCO2)cc1	7.0	-2.7	-6.0	94.7*	11.8	.	4.8	.
CCOC(=O)C(=C1Nc2ccccc2N1)n1c(-c2ccco2)nc2ccccc21	28.9*	21.6*	.	32.0*	17.8*	87.5*	12.6	-1.7
O=C(c1ccc2nc(-c3ccco3)c(-c3ccco3)nc2c1)N1CCN(c2ccccc2)CC1	54.3*	-5.4	-3.6	31.7*	32.3*	4.1	-2.7	2.6
CCOC(=O)C(=C1Nc2ccccc2N1)n1c(-c2cnccn2)nc2ccccc21	-2.9	0.5	.	1.1	1.4	.	.	.
